Experimental data gathered from unrelated publications.
Each line is one published result; the experiments were not run side by side.

Structure (SMILES)	test	system	conditions	quantity	result
CC(C)(Nc1nc(-c2ccccn2)nc2ccccc12)c1ccccn1		female BALB/c mouse, plasma	oral, 50 mg/kg, 8 h	concentration	5860 ng/mL
COc1cc(/C=C/c2ccccc2)cc(OC)c1	HPLC			chromatographic logP	> 3.14
Cc1ccc(C(CC(=O)c2ccc(Oc3ccccc3)c(O)c2)C(N)=O)cc1 (stereo not drawn)	HPLC			chromatographic logP	4.06
CS(=O)(=O)CCC#N		human, plasma	oral, 1000 mg, single dose, fasted	MRT	32.5 h
CC(C)Oc1cccc(-c2cnc(N3CCC(C(N)=O)CC3)s2)c1		male Swiss mouse, plasma	oral, 30 mg/kg, 0 h, single dose	concentration	0 nM
COc1cc(/C=C/c2ccc(O)cc2)cc(OC)c1	HPLC			chromatographic logP	> 3.14
CCCN(CCC)CCc1cccc2c1CC(=O)N2	metabolic stability	dog, hepatocytes	1 µM	hepatocyte CLint	16.3 µL/min/10⁶ cells
O=C(O)C1CCN(c2ncc(-c3ccc4c(c3)OCCCO4)s2)CC1		male Swiss mouse, plasma	oral, 30 mg/kg, 30 min, single dose	concentration	14800 ng/mL
CCc1ccc(Cc2cc([C@@H]3O[C@H](CO)[C@@H](O)[C@H](O)[C@H]3O)cc3c2CCC3)cc1		male C57BL/6 mouse, plasma	oral, 0.3 mg/kg	half-life	3.1 h
CC1=NN(CNc2ccccc2)C(=O)C1=NNn1c(-c2ccccc2)nc2ccccc2c1=O				logP	4.49
CC(C)(O)c1ccccc1-c1ccc2[nH]c(/C=C/c3ccc(C(F)(F)F)cc3)nc2c1		male human, plasma	oral, 50 mg, single dose, fasted, healthy volunteers	MRT	99.5 h
O=S(=O)(c1ccc(-c2ccc3nccc(Nc4ccncn4)c3c2)cc1)N1CCOCC1		female BALB/c mouse, plasma	intraperitoneal, 10 mg/kg, 4.8 min	concentration	2340 ng/mL
CC(C)CN(C[C@@H](O)[C@H](Cc1ccccc1)NC(=O)O[C@H]1CO[C@H]2OCC[C@H]21)S(=O)(=O)c1ccc(N)cc1		BALB/c mouse, plasma	intravenous, 2.5 mg/kg, 3 h	concentration	23.9 ng/mL
COc1cccc(/C=C/c2ccc(O)cc2)c1	HPLC			chromatographic logP	> 3.14
O=C1NN=C(N=Cc2ccc(O)cc2O)C1=NNn1c(-c2ccccc2)nc2ccccc2c1=O				logP	3.38
N#CN1C[C@H](n2nc(-c3ccc(Oc4ccc(Cl)cn4)cc3)c(C(N)=O)c2N)CCC12CC2		human, plasma	oral, 600 mg, fed	MRT	33 h
c1cnc2ccc(Nc3nc(NC4CC4)c4nc[nH]c4n3)cc2c1		human, plasma	oral, 200 mg/m², patients	MRT(0-t)	5.7 h
CC(C)(C)c1ccc(O)c(CN(Cc2cc(C(C)(C)C)ccc2O)C2CCC(NC(N)=O)CC2)c1 (stereo not drawn)		male C57BL/6 mouse, plasma	intraperitoneal, 10 mg/kg, single dose	half-life	2.49 h
O=c1nc(N2CCN(CC3CCCCC3)CC2)sc2c([N+](=O)[O-])cc(C(F)(F)F)cc12		CD-1 mouse, plasma	oral, 100 mg/kg, 15 min	concentration	2280 ng/mL
Nc1ccc(-c2ccc3ncc(-c4noc(C(F)(F)F)n4)cc3c2)cc1	metabolic stability	beagle dog, liver microsomes	1 µM	scaled CLint	115 mL/min/kg
CC[C@H](C)[C@@H]1NC(=O)[C@@](C)(NC(=O)[C@H](CCCNC(=N)N)NC(=O)[C@H](CC(C)C)NC(=O)[C@@H](NC(=O)[C@H](CCC(N)=O)NC(=O)[C@H](CC(C)C)NC(C)=O)[C@@H](C)O)CCCC=CCCC[C@@](C)(C(=O)N[C@@H](CC(C)C)C(=O)N[C@@H](Cc2ccc3ccccc3c2)C(N)=O)NC(=O)[C@H](CCCNC(=N)N)NC(=O)[C@H](CCC(N)=O)NC1=O		male BALB/c mouse, plasma	intramuscular, 5 mg/kg	half-life	10.6 h
c1ccc(-c2nc(N3CCC(c4ccccn4)C3)c3ccccc3n2)nc1 (stereo not drawn)		female BALB/c mouse, plasma	oral, 50 mg/kg, 4 h	concentration	826 ng/mL
O=C1NN=C(N=Cc2ccccc2O)C1=NNn1c(-c2ccccc2)nc2ccccc2c1=O				logP	3.68
COc1ccc2nccc(N3CCc4c(cc(Cn5ccnc5)cc4-c4cn(C)nc4C(F)(F)F)C3=O)c2c1		male CD-1 mouse, plasma	oral, 10 mg/kg	half-life	1.2 h
